Data as given in ChEMBL document CHEMBL2311473, “Characterization of antimicrobial, cytotoxic, and antiendotoxin properties of short peptides with different hydrophobic amino acids at "a" and "d" positions of a heptad repeat sequence” (J Med Chem, 2013).
≈ marks a conversion by molar mass, not a printed value. Calls of active or inactive are those of the source. No cut-off for these calls is given here.

What was measured:
[1] = tested on: NIH3T3; assay: Cytotoxicity against mouse 3T3 cells assessed as cell viability up to 25 uM by MTT assay; format: cell-based
In short: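 Murine 3T3 fibroblasts, grown in DMEM/IMDM with 10% FCS at 37 °C, 5% CO2, seeded at 10000 cells/well. Viability after peptide exposure measured by MTT (mitochondrial dehydrogenase) across a dose range.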

[2] = tested on: Staphylococcus epidermidis; assay: Antibacterial activity against Staphylococcus epidermidis NRRL B-4268 after 18 hrs by broth dilution method; format: functional; conditions: NRRL B-4268, 18 h
In short: (§1)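 Bacteria grown aerobically at 37 °C in Mueller-Hinton broth to mid-log phase (OD600), diluted to ~10^6 cfu/mL, then mixed 1:1 with 2-fold serial peptide dilutions in water. Incubation ~18 h at 37 °C before MIC read-out (μM).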

[3] = tested on: Klebsiella pneumoniae; assay: Antibacterial activity against Klebsiella pneumoniae ATCC 27736 after 18 hrs by broth dilution method; format: functional; conditions: ATCC 27736, 18 h; in short: as §1
[4] = tested on: RAW264.7; assay: Antiinflammatory activity in mouse RAW264.7 cells assessed as inhibition of LPS-induced TNFalpha secretion at 1.5 to 4.5 uM after 12 hrs by ELISA; format: functional, cell-based
In short: (§2)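 RAW 264.7 cells treated with LPS alone or LPS plus peptide. TNF-α and IL-6 measured by ELISA in culture supernatant and expressed as percentage inhibition of LPS-induced secretion. Mean of three independent experiments, SD shown.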

[5] = tested on: Trichophyton mentagrophytes; assay: Antifungal activity against Trichophyton mentagrophytes after 96 hrs by NCCLS microbroth dilution method; format: functional
In short: (§3)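 Microbroth dilution in MOPS-buffered RPMI 1640 following NCCLS guidelines. Inoculum 1−5 × 10^3 cells/mL, peptide range 50−0.36 (mass/mL). Plates held in a moist chamber at 35 °C and A492 read after 48 h (Candida spp.), 72 h (A. fumigatus, S. schenckii, C. neoformans) or 96 h (T. mentagrophytes). MIC taken as 90% growth inhibition versus growth control.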

[6] = Binding affinity to PC/Chol lipid vesicles assessed as increase in helical structure at 36 uM by circular dichroism analysis; format: physicochemical
In short: (§4)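 Peptides (~36 μM) with ~500 μM PC/Chol (8:1 w/w) or PE/PG (7:3 w/w) vesicles. CD spectra 250–190 nm at ~30 °C in 0.2 cm cuvette; 4–6 scans averaged at 20 nm/min, 0.5 nm interval.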

[7] = Binding affinity to PC/Chol lipid vesicles assessed as decrease in acrylamide-induced tryptophan fluorescence quenching at 1 uM; format: physicochemical
In short: (§5)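 Acrylamide quencher added in aliquots from 3.0 M stock to peptide with PC/Chol (8:1) or PE/PG (7:3) SUVs, peptide/lipid 1:100. Trp excited at 295 nm. Values corrected for dilution and vesicle-blank scatter, then fitted to Stern–Volmer F0/F = 1 + KSV[Q].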

[8] = Binding affinity to PE/PG lipid vesicles assessed as increase in helical structure at 36 uM by circular dichroism analysis; format: physicochemical; in short: as §4
[9] = tested on: Lipopolysaccharide (LPS); assay: Binding affinity to LPS assessed as inhibition of LPS-induced LAL enzyme activation at 9 uM after 30 mins by spectrophotometric analysis
In short: (§6)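 Chromogenic limulus amoebocyte lysate endotoxin kit. Peptide binding to LPS estimated from inhibition of LPS-induced LAL enzyme activation, i.e. reduced substrate colour, and reported as percentage LPS binding.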

[10] = tested on: Staphylococcus aureus; assay: Antibacterial activity against methicillin-resistant Staphylococcus aureus after 18 hrs by broth dilution method; format: functional; in short: as §1
[11] = tested on: Aspergillus fumigatus; assay: Antifungal activity against Aspergillus fumigatus after 72 hrs by NCCLS microbroth dilution method; format: functional; in short: as §3
[12] = Drug uptake in human RBC assessed as membrane localization at 9 uM after 10 to 30 mins by confocal microscopic analysis; format: ADME; conditions: erythrocyte
In short: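 Fresh hRBCs (3% in PBS) incubated with NBD-labeled peptide (~9.0 μM) for 10–30 min at 37 °C. Washed, fixed in 2% paraformaldehyde 10 min, and imaged by confocal microscopy at constant photomultiplier setting.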

[13] = tested on: Staphylococcus aureus; assay: Antibacterial activity against Staphylococcus aureus ATCC 9144 after 18 hrs by broth dilution method; format: functional; conditions: ATCC 9144, 18 h; in short: as §1
[14] = tested on: Escherichia coli; assay: Bactericidal activity against Escherichia coli ATCC 10536 assessed as induction of membrane damage at 5 uM after 30 mins by propidium iodide staining-based flow cytometric analysis; format: functional, organism-based
In short: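 Mid-log E. coli incubated with peptide (~5.0 μM) 30 min at 37 °C with shaking. Cells washed twice in PBS, stained with propidium iodide 30 min at 4 °C, washed and resuspended. 10000 events per sample by flow cytometry, compared with peptide-free control.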

[15] = tested on: Escherichia coli; assay: Antibacterial activity against Escherichia coli ATCC 10536 after 18 hrs by broth dilution method; format: functional; conditions: ATCC 10536, 18 h; in short: as §1
[16] = Binding affinity to PC/Chol lipid vesicles assessed as induction of large blue shift at 1 uM by fluorescence assay; format: physicochemical
[17] = tested on: Escherichia coli; assay: Drug uptake in Escherichia coli ATCC 10536 assessed as membrane localization at 3 uM after 30 mins by confocal microscopic analysis; format: ADME, organism-based; conditions: in vivo, 0.5 h
In short: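 E. coli (~10^6 CFU/mL) in LB incubated with fluorescent-labeled peptide (~3.0 μM) for half an hour. Cells centrifuged, washed and imaged by confocal microscopy (DIC and fluorescence).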

[18] = tested on: Sporothrix schenckii; assay: Antifungal activity against Sporothrix schenckii after 72 hrs by NCCLS microbroth dilution method; format: functional; in short: as §3
[19] = tested on: Lipopolysaccharide (LPS); assay: Binding affinity to LPS assessed as inhibition of LPS-induced LAL enzyme activation at 18 uM after 30 mins by spectrophotometric analysis; in short: as §6
[20] = Cytotoxicity against human RBC assessed as hemolysis at 60 uM; format: cell-based, Erythrocyte; conditions: red blood cells (RBC), read-out: Activity
In short: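 hRBCs in PBS exposed to peptide. Hemoglobin release read as supernatant absorbance at 540 nm. Hemolysis % = (Asample − Ablank)/(Atriton − Ablank) × 100, with PBS blank and 0.2% Triton X-100 (final) as 100% reference.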

[21] = tested on: Candida albicans; assay: Antifungal activity against Candida albicans after 48 hrs by NCCLS microbroth dilution method; format: functional; in short: as §3
[22] = tested on: Cryptococcus neoformans; assay: Antifungal activity against Cryptococcus neoformans after 72 hrs by NCCLS microbroth dilution method; format: functional; in short: as §3
[23] = tested on: Bacillus subtilis; assay: Antibacterial activity against Bacillus subtilis ATCC 6633 after 18 hrs by broth dilution method; format: functional; conditions: ATCC 6633, 18 h; in short: as §1
[24] = Binding affinity to PE/PG lipid vesicles assessed as induction of large blue shift at 1 uM by fluorescence assay; format: physicochemical
[25] = tested on: Lipopolysaccharide (LPS); assay: Binding affinity to LPS assessed as inhibition of LPS-induced LAL enzyme activation at 4.5 uM after 30 mins by spectrophotometric analysis; in short: as §6
[26] = tested on: Lipopolysaccharide (LPS); assay: Binding affinity to LPS assessed as increase in helical structure at 36 uM by circular dichroism analysis
In short: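 CD spectra of peptides (36 μM) recorded alone and with LPS at 3.8 and 6.25 μM.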

[27] = tested on: RAW264.7; assay: Antiinflammatory activity in mouse RAW264.7 cells assessed as inhibition of LPS-induced IL6 secretion at 1.5 to 4.5 uM after 12 hrs by ELISA; format: functional, cell-based; in short: as §2
[28] = tested on: Pseudomonas aeruginosa; assay: Antibacterial activity against Pseudomonas aeruginosa ATCC BAA-427 after 18 hrs by broth dilution method; format: functional; conditions: ATCC BAA-427, 18 h; in short: as §1
[29] = tested on: RAW264.7; assay: Antiinflammatory activity in mouse RAW264.7 cells assessed as downregulation of LPS-induced iNOS2 expression at 4.5 uM after 24 hrs by Western blotting analysis; format: functional, cell-based
In short: (§7)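 RAW 264.7 cells (~2 × 10^5) stimulated with LPS 1 μg/mL plus peptide 4.5 μM for 24 h. Cells washed in ice-cold PBS and lysed in Laemmli buffer. SDS-PAGE (8% gel iNOS-2, 12% TNF-α), nitrocellulose transfer, alkaline phosphatase secondary with NBT/BCIP. Band densities normalized to β-actin. LPS-only and untreated cells served as controls.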

[30] = Induction of dissipation of diffusion potential in PE/PG lipid vesicles by fluorescence assay; format: physicochemical
In short: (§8)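 SUVs of PC/Chol (8:1 w/w) or PE/PG (7:3 w/w) treated with peptide. Dissipation of diffusion potential taken as percentage fluorescence recovery ~5 min after peptide addition, with valinomycin used for reference levels. Plotted against peptide/lipid molar ratio.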

[31] = Cytotoxicity against human RBC assessed as induction of membrane damage at 25 uM after 5 mins by annexin V-FITC staining-based FACS flow cytometric analysis; format: cell-based; conditions: erythrocyte
In short: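 hRBCs (~3.0 × 10^7 cells/mL) treated with peptide (~25.0 μM) for 5 min at room temperature. Stained with FITC-annexin V and analysed by flow cytometry, 10000 events, compared with untreated control.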

[32] = Binding affinity to PE/PG lipid vesicles assessed as decrease in decrease in acrylamide-induced tryptophan fluorescence quenching at 1 uM; format: physicochemical; in short: as §5
[33] = Induction of dissipation of diffusion potential in PC/Chol lipid vesicles by fluorescence assay; format: physicochemical; in short: as §8
[34] = tested on: Candida parapsilosis; assay: Antifungal activity against Candida parapsilosis ATCC 22019 after 48 hrs by NCCLS microbroth dilution method; format: functional; conditions: Lodderomyces parapsilosis, ATCC 22019, 48 h; in short: as §3
[35] = tested on: RAW264.7; assay: Antiinflammatory activity in mouse RAW264.7 cells assessed as inhibition of LPS-induced NO production at 3 uM by Griess method; format: functional; parameters: scale not given: the % may be the effect or the level left
In short: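 RAW 264.7 cells plated at 5 × 10^5/well and exposed to LPS (E. coli 0111:B4, 1 μg/mL) together with peptide at varying doses. Cells with and without LPS served as maximum and basal NO controls. Nitrite in the supernatant measured by Griess reagent at 548 nm against a sodium nitrite standard curve, and percent inhibition of NO calculated.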

[36] = Cytotoxicity against human RBC assessed as induction of membrane depolarization at up to 16 uM by DiSC3(5) staining-based fluorescence assay; format: cell-based; conditions: erythrocyte
In short: (§9)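 Membrane potential dye diS-C3-5 preincubated 1 h with hRBC or S. aureus suspensions; I0 is steady-state fluorescence after this incubation. Peptide then added at varying concentrations. Depolarization expressed as percentage fluorescence recovery (Ft) versus peptide concentration.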

[37] = tested on: Lipopolysaccharide (LPS); assay: Binding affinity to FITC-tagged LPS assessed as induction of disintegration up to 40 uM by […]; conditions: in the assay text read “fluorescence dequenching” for “circular dichroism”
In short: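 FITC-LPS (0.5 μg/mL) titrated with increasing peptide concentrations. Disaggregation read as dequenching, i.e. rise in FITC fluorescence, monitored after each addition until emission reached equilibrium.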

[38] = tested on: Staphylococcus aureus; assay: Bactericidal activity against Staphylococcus aureus ATCC 9144 assessed as induction of membrane depolarization at up to 7 uM by DiSC3(5) staining-based fluorescence assay; format: functional, organism-based; in short: as §9
[39] = tested on: RAW264.7; assay: Antiinflammatory activity in mouse RAW264.7 cells assessed as downregulation of LPS-induced TNFalpha expression at 4.5 uM after 24 hrs by Western blotting analysis; format: functional, cell-based; in short: as §7

For `CC(C)C[C@H](N)C(=O)O` [LEUCINE], the Activity [1] was “Toxic”, the MIC [2] was 12.1 µM (≈ 1.59 µg/mL) and the MIC [3] was 6.2 µM (≈ 0.813 µg/mL). The inhibition [4] was “Active”, the MIC [5] was 1.56 µM (≈ 0.205 µg/mL) and the Activity [6] was “Active”. The Activity [7] was “Active”, the Activity [8] was “Active” and the inhibition [9] was 90%. For the same compound, the MIC [10] was 6.25 µM (≈ 0.82 µg/mL), the MIC [11] was 3.1 µM (≈ 0.407 µg/mL) and the Drug uptake [12] was “Active”. The MIC [13] was 6.25 µM (≈ 0.82 µg/mL), the Activity [14] was “Active” and the MIC [15] was 6.25 µM (≈ 0.82 µg/mL). The Activity [16] was “Active”, the Drug uptake [17] was “Active” and the MIC [18] was 1.56 µM (≈ 0.205 µg/mL). For the same compound, the inhibition [19] was “Active”, the hemolysis at 60 µM [20] was 80% and the MIC [21] was 3.1 µM (≈ 0.407 µg/mL). For the same compound, the MIC [22] was 6.1 µM (≈ 0.8 µg/mL), the MIC [23] was 10.5 µM (≈ 1.38 µg/mL) and the Activity [24] was “Active”. For the same compound, the inhibition [25] was 72%, the Activity [26] was “Active” and the inhibition [27] was “Active”. The MIC [28] was 11.2 µM (≈ 1.47 µg/mL), the Activity [29] was “Active” and the Activity [30] was “Active”. For the same compound, the Activity [31] was “Toxic”, the Activity [32] was “Active” and the Activity [33] was “Active”. The MIC [34] was 3 µM (≈ 0.394 µg/mL), the Activity [35] was 90% and the Activity [36] was “Toxic”. The Activity [37] was “Active”, the Activity [38] was “Active” and the Activity [39] was “Active”.
